The values below come from ChEMBL document CHEMBL2331152, “Multivalent Interactions: Synthesis and Evaluation of Melanotropin Multimers - Tools for Melanoma Targeting” (ACS Med Chem Lett, 2013).

In series [1] the target is T1, Melanocortin receptor 4 (Homo sapiens, UniProt P32245). The series is described as follows: Inhibition of human MC4R expressed in HEK293 cells assessed as cAMP accumulation by chemiluminescent immunoassay. It counts as functional, cell-based. For orientation: cAMP levels reflect the balance of adenylyl cyclase and phosphodiesterase activity.
Series [2] concerns the target T1, Melanocortin receptor 4. Description: Displacement of Eu-NDP-alpha-MSH from human MC4R expressed in HEK293 cells by time resolved fluorescence binding assay relative to multimer 1M. It is filed as cell-based. Summed up: (§1)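 Competition binding on HEK293 cells transfected to overexpress MC4R, against europium-labelled NDP-α-MSH tracer, read by time-resolved fluorescence. IC50 values are averaged from four experiments run in quadruplicate. Relative potency is expressed against the monovalent ligand.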

For series [3], the system named is HEK293. The series is described as follows: Cytotoxicity against human HEK293 cells assessed as cell viability at 1 uM upto 48 hrs. It counts as cell-based. The note with it: hek293, 48 h. Summed up: (§2)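 Cell viability was measured at three concentrations and three incubation times, up to 48 h. Values are expressed as % of untreated control and are the average of three independent experiments run in triplicate.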

Series [4] relates to HEK293. Description: Cytotoxicity against human HEK293 cells assessed as cell viability at 10 uM upto 2 days. It counts as cell-based. Conditions: hek293, 48 h. Summed up:
as §2

For series [5], the system named is HEK293. Description: Drug uptake in human HEK293 cells assessed as localization at cell surface measured after 90 mins of incubation by FM 1-43 dye-microscopy. It counts as ADME, cell-based. The gist of the method:
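Ligands were Cy5-labelled through a triarginine linker and incubated with cells for 90 min. The membrane probe FM 1-43 was added two minutes before image acquisition. Membrane localization was assessed by epifluorescence microscopy.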

Series [6] deals with HEK293. Description: Drug uptake in human HEK293 cells assessed as localization measured at 3 mins of incubation by FM 1-43 dye-microscopy. It counts as ADME, cell-based. The note with it: hek293, 0.05 h.
Series [7] has as its target T1, Melanocortin receptor 4. Description: Displacement of Eu-NDP-alpha-MSH from human MC4R expressed in HEK293 cells by time resolved fluorescence binding assay. It counts as cell-based. Summed up: as §1

Active and inactive are the calls of the source. The calls are words filed in the database; no cut-off is given here.

T1 sequence (P32245 whole entry): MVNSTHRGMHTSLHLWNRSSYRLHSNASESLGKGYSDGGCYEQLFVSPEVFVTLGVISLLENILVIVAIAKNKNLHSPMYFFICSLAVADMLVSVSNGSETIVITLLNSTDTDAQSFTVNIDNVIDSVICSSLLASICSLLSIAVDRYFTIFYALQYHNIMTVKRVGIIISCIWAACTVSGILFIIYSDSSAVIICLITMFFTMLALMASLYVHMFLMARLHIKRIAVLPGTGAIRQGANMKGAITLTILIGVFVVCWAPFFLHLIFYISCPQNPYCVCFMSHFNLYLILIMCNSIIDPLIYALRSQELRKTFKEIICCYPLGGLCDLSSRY

For the compound `N=C(N)NCCC[C@H](NC(=O)[C@@H](Cc1ccccc1)NC(=O)[C@H](Cc1cnc[nH]1)NC(=O)CCc1cn(CC(=O)NCCCC(CCCNC(=O)Cn2cc(CCC(=O)N[C@@H](Cc3cnc[nH]3)C(=O)N[C@H](Cc3ccccc3)C(=O)N[C@@H](CCCNC(=N)N)C(=O)N[C@@H](Cc3c[nH]c4ccccc34)C(N)=O)nn2)(NC(=O)CNC(=O)Cn2cc(CCC(=O)N[C@@H](Cc3cnc[nH]3)C(=O)N[C@H](Cc3ccccc3)C(=O)N[C@@H](CCCNC(=N)N)C(=O)N[C@@H](Cc3c[nH]c4ccccc34)C(N)=O)nn2)C(=O)NCCC(N)=O)nn1)C(=O)N[C@@H](Cc1c[nH]c2ccccc12)C(N)=O` (stereo not given in full), the result in series [1] was Active. The fold change (FC) in series [2] was found to be 350.

Turning to `CC(=O)NCC(=O)NC(CCCNC(=O)CCNC(=O)C(CCCNC(=O)Cn1cc(CCC(=O)N[C@@H](Cc2cnc[nH]2)C(=O)N[C@H](Cc2ccccc2)C(=O)N[C@@H](CCCNC(=N)N)C(=O)N[C@@H](Cc2c[nH]c3ccccc23)C(N)=O)nn1)(CCCNC(=O)Cn1cc(CCC(=O)N[C@@H](Cc2cnc[nH]2)C(=O)N[C@H](Cc2ccccc2)C(=O)N[C@@H](CCCNC(=N)N)C(=O)N[C@@H](Cc2c[nH]c3ccccc23)C(N)=O)nn1)NC(=O)CNC(=O)Cn1cc(CCC(=O)N[C@@H](Cc2cnc[nH]2)C(=O)N[C@H](Cc2ccccc2)C(=O)N[C@@H](CCCNC(=N)N)C(=O)N[C@@H](Cc2c[nH]c3ccccc23)C(N)=O)nn1)(CCCNC(=O)CCNC(=O)C(CCCNC(=O)Cn1cc(CCC(=O)N[C@@H](Cc2cnc[nH]2)C(=O)N[C@H](Cc2ccccc2)C(=O)N[C@@H](CCCNC(=N)N)C(=O)N[C@@H](Cc2c[nH]c3ccccc23)C(N)=O)nn1)(CCCNC(=O)Cn1cc(CCC(=O)N[C@@H](Cc2cnc[nH]2)C(=O)N[C@H](Cc2ccccc2)C(=O)N[C@@H](CCCNC(=N)N)C(=O)N[C@@H](Cc2c[nH]c3ccccc23)C(N)=O)nn1)NC(=O)CNC(=O)Cn1cc(CCC(=O)N[C@@H](Cc2cnc[nH]2)C(=O)N[C@H](Cc2ccccc2)C(=O)N[C@@H](CCCNC(=N)N)C(=O)N[C@@H](Cc2c[nH]c3ccccc23)C(N)=O)nn1)C(=O)NCCC(N)=O` (stereo not given in full), in series [1], the result was Active. Moreover, the Activity result in series [3] and in series [4] was “Non-toxic” each time. Further, in series [2], the fold change (FC) was found to be 104.

With `CC(=O)NCC(=O)NC(CCCNC(=O)CCNC(=O)C(CCCNC(=O)Cn1cc(CCC(=O)N[C@@H](Cc2cnc[nH]2)C(=O)N[C@H](Cc2ccccc2)C(=O)N[C@@H](CCCNC(=N)N)C(=O)N[C@@H](Cc2c[nH]c3ccccc23)C(N)=O)nn1)(CCCNC(=O)Cn1cc(CCC(=O)N[C@@H](Cc2cnc[nH]2)C(=O)N[C@H](Cc2ccccc2)C(=O)N[C@@H](CCCNC(=N)N)C(=O)N[C@@H](Cc2c[nH]c3ccccc23)C(N)=O)nn1)NC(=O)CNC(=O)Cn1cc(CCC(=O)N[C@@H](Cc2cnc[nH]2)C(=O)N[C@H](Cc2ccccc2)C(=O)N[C@@H](CCCNC(=N)N)C(=O)N[C@@H](Cc2c[nH]c3ccccc23)C(N)=O)nn1)(CCCNC(=O)CCNC(=O)C(CCCNC(=O)Cn1cc(CCC(=O)N[C@@H](Cc2cnc[nH]2)C(=O)N[C@H](Cc2ccccc2)C(=O)N[C@@H](CCCNC(=N)N)C(=O)N[C@@H](Cc2c[nH]c3ccccc23)C(N)=O)nn1)(CCCNC(=O)Cn1cc(CCC(=O)N[C@@H](Cc2cnc[nH]2)C(=O)N[C@H](Cc2ccccc2)C(=O)N[C@@H](CCCNC(=N)N)C(=O)N[C@@H](Cc2c[nH]c3ccccc23)C(N)=O)nn1)NC(=O)CNC(=O)Cn1cc(CCC(=O)N[C@@H](Cc2cnc[nH]2)C(=O)N[C@H](Cc2ccccc2)C(=O)N[C@@H](CCCNC(=N)N)C(=O)N[C@@H](Cc2c[nH]c3ccccc23)C(N)=O)nn1)C(=O)NCCC(=O)N[C@H](CCCNC(=N)N)C(=O)N[C@@H](CCCNC(=N)N)C(=O)N[C@H](CCCNC(=N)N)C(=O)N[C@@H](CCCCNC(=O)CCCCC[N+]1=C(/C=C/C=C/C=C2/N(C)c3ccccc3C2(C)C)C(C)(C)c2ccccc21)C(N)=O` (stereo not given in full), the results for the Drug uptake result in series [5] and in series [6] were “Active” and “Not Active”, respectively.

Regarding `N=C(N)NCCC[C@H](NC(=O)[C@@H](Cc1ccccc1)NC(=O)[C@H](Cc1cnc[nH]1)NC(=O)CCc1cn(CC(=O)NCC(=O)NC(CCCNC(=O)Cn2cc(CCC(=O)N[C@@H](Cc3cnc[nH]3)C(=O)N[C@H](Cc3ccccc3)C(=O)N[C@@H](CCCN=C(N)N)C(=O)N[C@@H](Cc3c[nH]c4ccccc34)C(N)=O)nn2)(CCCNC(=O)Cn2cc(CCC(=O)N[C@@H](Cc3cnc[nH]3)C(=O)N[C@H](Cc3ccccc3)C(=O)N[C@@H](CCCN=C(N)N)C(=O)N[C@@H](Cc3c[nH]c4ccccc34)C(N)=O)nn2)C(=O)NCCC(N)=O)nn1)C(=O)N[C@@H](Cc1c[nH]c2ccccc12)C(N)=O`, the Activity entry in series [3] and in series [4] was “Non-toxic” in each case.

With `CN1/C(=C/C=C/C=C/C2=[N+](CCCCCC(=O)NCCCC[C@H](NC(=O)[C@@H](CCCNC(=N)N)NC(=O)[C@H](CCCNC(=N)N)NC(=O)[C@@H](CCCNC(=N)N)NC(=O)CCNC(=O)C(CCCNC(=O)Cn3cc(CCC(=O)N[C@@H](Cc4cnc[nH]4)C(=O)N[C@H](Cc4ccccc4)C(=O)N[C@@H](CCCNC(=N)N)C(=O)N[C@@H](Cc4c[nH]c5ccccc45)C(N)=O)nn3)(CCCNC(=O)Cn3cc(CCC(=O)N[C@@H](Cc4cnc[nH]4)C(=O)N[C@H](Cc4ccccc4)C(=O)N[C@@H](CCCNC(=N)N)C(=O)N[C@@H](Cc4c[nH]c5ccccc45)C(N)=O)nn3)NC(=O)CNC(=O)Cn3cc(CCC(=O)N[C@@H](Cc4cnc[nH]4)C(=O)N[C@H](Cc4ccccc4)C(=O)N[C@@H](CCCNC(=N)N)C(=O)N[C@@H](Cc4c[nH]c5ccccc45)C(N)=O)nn3)C(N)=O)c3ccccc3C2(C)C)C(C)(C)c2ccccc21` (stereo not given in full), the Drug uptake result in series [5] was “Active”; in series [6], “Not Active”.

For orientation: IC50 means the concentration at which inhibition is half-maximal. High values mean weaker potency, low ones greater potency. `CC(=O)NCCCC(CCCNC(C)=O)(NC(=O)CNC(=O)Cn1cc(CCC(=O)N[C@@H](Cc2cnc[nH]2)C(=O)N[C@H](Cc2ccccc2)C(=O)N[C@@H](CCCN=C(N)N)C(=O)N[C@@H](Cc2c[nH]c3ccccc23)C(=O)O)nn1)C(=O)NCCC(N)=O`: in series [7], the IC50 was 4.9 µM.

Regarding `CCCC[C@H](NC(=O)[C@H](CO)NC(=O)[C@H](Cc1ccc(O)cc1)NC(=O)[C@H](CO)NC(C)=O)C(=O)N[C@@H](CCC(=O)O)C(=O)N[C@@H](Cc1cnc[nH]1)C(=O)N[C@H](Cc1ccccc1)C(=O)N[C@@H](CCCNC(=N)N)C(=O)N[C@@H](Cc1c[nH]c2ccccc12)C(=O)NCC(=O)N[C@@H](CCCCNC(=O)CCCCC[N+]1=C(/C=C/C=C/C=C2/N(C)c3ccccc3C2(C)C)C(C)(C)c2ccccc21)C(=O)N1CCC[C@H]1C(=O)N[C@H](C(N)=O)C(C)C`, the results for the Drug uptake entry in series [5] and in series [6] were “Active” and “Not Active”, respectively.
